This passage reports Activity and Emax results from ChEMBL document CHEMBL3272145, “Synthesis and some pharmacological properties of the 23-peptide 15-lysine-secretin-(5--27). Special role of the residue in position 15 in biological activity of the vasoactive intestinal polypeptide” (1978).

The species entered for assay [1] is Cavia porcellus. The experiment in a line: Vasolrelaxant activity in guinea pig trachea. Format: functional, tissue-based.
The nature of assay [2]: Vasolrelaxant activity in rat gastric fundus. Format: functional, tissue-based. The settings on record: Stomach.
Assay [3] in a line: Vasolrelaxant activity in guinea pig lung. The settings on record: Cavia porcellus. Format: functional.
The species entered for assay [4] is Cavia porcellus. The experiment in a line: Apparent binding affinity to VIP receptor in guinea pig acinar cells assessed as inhibition of VIP-induced cAMP accumulation measured as concentration required to occupy 50% of receptor. It is filed as cell-based. In a few lines: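 Dispersed acinar cells from guinea pig pancreas. Apparent affinity for the VIP-preferring receptor was calculated from the fragment's ability to inhibit the cAMP increase caused by 10^-9 M VIP. Values are means (±1 SD) from three separate experiments.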

For assay [5], the species on record is Cavia porcellus. Description: Apparent binding affinity to secretin receptor in guinea pig acinar cells assessed as inhibition of secretin-induced cAMP accumulation measured as concentration required to occupy 50% of receptor. It is filed as cell-based. The gist of the method:
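Dispersed acinar cells from guinea pig pancreas. Apparent affinity for the secretin-preferring receptor was calculated from the fragment's ability to inhibit the cAMP increase caused by 10^-9 M secretin. Values are means (±1 SD) from three separate experiments.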

The species named for assay [6] is Rattus norvegicus. Description: Effect on exocrine pancreatic secretion in rat. It is filed as functional, organism-based.
For assay [7], the system named is Rattus norvegicus. Description: Induction of pancreatic secretory flow in iv dosed rat measured per 10 mins per gram wet weight of pancreas relative to secretin. It is filed as functional.
Assay [8] relates to Rattus norvegicus. Description: Induction of pancreatic secretory flow in iv dosed rat measured per 10 mins per gram wet weight of pancreas. It is filed as functional.

The source made the active and inactive calls. The rule behind the calls is not given here.

Take `CC[C@H](C)[C@H](NC(=O)[C@H](CO)NC(=O)[C@H](CC(N)=O)NC(=O)[C@H](CC(C)C)NC(=O)[C@H](Cc1ccc(O)cc1)NC(=O)[C@H](CCCCN)NC(=O)[C@H](CCCCN)NC(=O)[C@@H](NC(=O)[C@H](C)NC(=O)[C@H](CCSC)NC(=O)[C@H](CCC(N)=O)NC(=O)[C@H](CCCCN)NC(=O)[C@H](CCCN=C(N)N)NC(=O)[C@H](CC(C)C)NC(=O)[C@H](CCCN=C(N)N)NC(=O)[C@@H](NC(=O)[C@H](Cc1ccc(O)cc1)NC(=O)[C@H](CC(N)=O)NC(=O)[C@H](CC(=O)O)NC(=O)[C@@H](NC(=O)[C@H](Cc1ccccc1)NC(=O)[C@@H](NC(=O)[C@H](C)NC(=O)[C@H](CC(=O)O)NC(=O)[C@H](CO)NC(=O)[C@@H](N)Cc1c[nH]cn1)C(C)C)[C@@H](C)O)[C@@H](C)O)C(C)C)C(=O)N[C@@H](CC(C)C)C(=O)N[C@@H](CC(N)=O)C(N)=O`: the outcome (in the assay listed under Cavia porcellus [1]; in assay [2]; in assay [3]) was Active.
As for H-TFTSELSRLRDSARLQRLLQGLV-NH2, the result (in the assay listed under Cavia porcellus [1]; in assay [2]; in assay [3]) was Active. For the same molecule, the Activity in the assay filed under Cavia porcellus [4] amounted to 46 ×10⁻⁷ M; in the assay listed under Cavia porcellus [5] it was 2.3 ×10⁻⁷ M.
With H-TFTSELSRLRKSARLQRLLQGLV-NH2, the result (in the assay listed under Cavia porcellus [1]; in assay [2]; in assay [3]) was Active. The outcome in the assay filed under Rattus norvegicus [6] was inactive. For the same molecule, in the assay on Rattus norvegicus [7], the maximal effect (Emax) was found to be 20%. The Activity in the assay listed under Cavia porcellus [4] stood at 10 ×10⁻⁷ M; in the assay filed under Cavia porcellus [5], 12 ×10⁻⁷ M; in the assay with Rattus norvegicus [8] it was 12.9 µL.
As for H-TFTSELSRLRNSARLQRLLQGLV-NH2, the outcome in the assay filed under Rattus norvegicus [6] was inactive. Also, the figures for the Activity in the assay filed under Cavia porcellus [4] and in the assay listed under Cavia porcellus [5] were 8 ×10⁻⁷ M and 1.9 ×10⁻⁷ M, respectively. The outcome in the assay with Rattus norvegicus [8] was Active.
As to SECRETIN, the outcome in the assay with Rattus norvegicus [8] was Active.
